Source: publication PMC10625806 (European journal of pharmaceutical sciences : official …, 2018)
Where “and” joins values, the source holds several entries; their conditions need not be identical. Equal values may be shown once. One block for each molecule: values may come before it.

What was measured:
OXE receptor [1] = biological target: OXE receptor (Homo sapiens, UniProt Q8TDS5); assay: 5-oxo-ETE-induced calcium mobilization in human neutrophils; format: cell-based; details: for times less potent than 264: ratio of IC50, calcium mobilization in human neutrophils
Sequence of OXE receptor (Q8TDS5 whole entry): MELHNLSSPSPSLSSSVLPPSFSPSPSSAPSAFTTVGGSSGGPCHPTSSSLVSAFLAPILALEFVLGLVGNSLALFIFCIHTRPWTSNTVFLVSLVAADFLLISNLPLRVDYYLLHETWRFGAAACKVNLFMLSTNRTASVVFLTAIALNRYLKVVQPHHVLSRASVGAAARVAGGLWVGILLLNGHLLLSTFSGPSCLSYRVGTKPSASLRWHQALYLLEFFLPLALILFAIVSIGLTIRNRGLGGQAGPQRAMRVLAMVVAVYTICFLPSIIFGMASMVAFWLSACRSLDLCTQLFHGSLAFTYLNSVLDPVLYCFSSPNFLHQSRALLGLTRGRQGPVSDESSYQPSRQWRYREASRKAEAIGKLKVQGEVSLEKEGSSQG

OXE receptor [2] = details: stated without experiment in this paper; ref not given; cited from earlier work
[3] = Plasma levels of 264 and its metabolites after oral gavage to monkeys; format: in vivo, cynomolgus monkeys
How it was run: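 An ethanolic stock was added to 10 volumes of 20 mM NaHCO3, vortexed, made fresh for each animal and gavaged at 30 or 75 mg/kg (30 mg/kg to 4 animals). Blood (1 ml) was collected in heparinized tubes up to 24 h and centrifuged to plasma. Extracts were run on Kinetex C18 RP-HPLC (H2O/MeCN, 0.02% HOAc; 30–65% MeCN over 1–20 min). Metabolites were identified by co-chromatography with standards.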

feline OXE receptor = details: ref Cossette et al., 2015; cited from earlier work
[4] = Solubility in aqueous solutions; format: physicochemical; details: even as the carboxylate anion
OXE receptor [5] = assay: 5-oxo-ETE-induced actin polymerization in monkey neutrophils; format: cell-based, cynomolgus monkey; details: read-out: IC50, inhibition of 5-oxo-ETE-induced actin polymerization, 5-oxo-ETE 10 nM
[6] = Metabolism of 264 by monkey liver microsomes; format: in vitro ADME, cynomolgus monkeys; details: 0.5 mg protein/ml; 264 100 μM; NADPH 2 mM; 4 h, 37 °C
How it was run: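 Pooled male cynomolgus liver microsomes in PBS were incubated with test compound and NADPH, then stopped with MeOH and cooling to 0 °C. Products were analysed by precolumn extraction/RP-HPLC on a Kinetex C18 column (1 ml/min, 35 °C, 0.02% HOAc) using 61–82% MeOH over 63 min or 38–70% MeCN over 78 min. Metabolites were assigned by co-chromatography with authentic standards and by UV spectra.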

[7] = Plasma levels of 264 after oral gavage to rats; format: in vivo, Sprague-Dawley rats; details: rat
How it was run: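 Test compound was dissolved in EtOH (100 μl), added to 20 mM NaHCO3 pH 8.0 (1 ml), vortexed, and the whole suspension given by gavage at 5–30 mg/kg to Sprague-Dawley rats (200–250 g) fasted 3 h. Rats were killed with CO2 at set times, and blood was taken by cardiac puncture. Plasma was solid-phase extracted with an internal standard and run on Novapak C18 RP-HPLC (70–100% MeOH, 0.02% HOAc, 15 min, 30 °C).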

[8] = cynomolgus, cynomolgus monkey, plasma, po, 75 mg/kg
[9] = monkey, oral gavage 30 mg/kg 264
[10] = monkey, oral gavage 75 mg/kg 264

IC50 (OXE receptor [1]): 530 nM
Compound: CC(CC(=O)O)CC(=O)n1c(CCCCCCO)cc2ccc(Cl)cc21 (stereo not drawn) [ω1-hydroxy-264, 5-[6-Chloro-2-(6-hydroxy-hexyl)-indol-1-yl]-3-methyl-5-oxo-pentanoic acid]

concentration at 24 h [3, 8]: ~9 µM | plasma concentration relative to that of 264 between 8 and 12 h ([3]; monkey, oral 30 mg/kg 264, 8-12 h): about 5 times | plateau plasma concentration between 1 and 4 h [3, 9]: ~ 9 μM | maximal plasma levels [3, 10]: ~ 28 μM | IC50 (OXE receptor [1]): 3300 nM | times less potent than 264 (OXE receptor [1]): ~400 times
Compound: CC(O)CCCCc1cc2ccc(Cl)cc2n1C(=O)CC(C)CC(=O)O (stereo not drawn) [ω2-hydroxy-264, 5-[6-Chloro-2-(5-hydroxy-hexyl)-indol-1-yl]-3-methyl-5-oxo-pentanoicacid]

IC50 (OXE receptor [1]): 13000 nM
Compound: CC(CC(=O)O)CC(=O)n1c(CCCCCC(=O)O)cc2ccc(Cl)cc21 (stereo not drawn) [ω-carboxy-264, 6-[1-(4-Carboxy-3-methyl-butyryl)-6-chloro-1H-indol-2-yl]-hexanoicacid]

Tmax ([3]; cynomolgus, cynomolgus monkey, plasma, po, 30 mg/kg): 4 h | Tmax [3, 8]: 8 to 12 h | maximal plasma levels [3, 9]: ~ 4 μM | maximal plasma levels [3, 10]: ~ 12 μM | IC50 (OXE receptor [1]): 1400 nM | times less potent than 264 (OXE receptor [1]): ~170 times
Compound: CC(=O)CCCCc1cc2ccc(Cl)cc2n1C(=O)CC(C)CC(=O)O (stereo not drawn) [ω2-oxo-264, 5-[6-Chloro-2-(5-oxo-hexyl)-indol-1-yl]-3-methyl-5-oxo-pentanoic acid]

IC50 (OXE receptor [1]): 5700 nM
Compound: CC(CC(=O)O)CC(=O)n1c(CCCC(=O)O)cc2ccc(Cl)cc21 (stereo not drawn) [dinor-ω-carboxy-264, 5-[2-(3-Carboxy-propyl)-6-chloro-indol-1-yl]-3-methyl-5-oxo-pentanoicacid]
